For data set [1], the system named is MCF7. Briefly: Down regulation of VEGF gene expression in human MCF7 cells at 10 ug/mL after 48 hrs by RT-qPCR analysis relative to control. Format: functional. In short, it runs like this:
(§1)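 HT-29 or MCF-7 cells grown to 70–80% confluence, serum-starved 24 h, then exposed to compound in DMSO for 48 h; DMSO-only control. Total RNA extracted and transcript measured by RT-qPCR, normalized to β-actin and expressed as percentage of control. At least three measurements; mean ± SEM; one-sample t-test.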

Data set [2] relates to HT-29. Briefly: Down regulation of c-Myc gene expression in human HT-29 cells at 10 ug/mL after 48 hrs by RT-qPCR analysis relative to control. It is filed as functional. In short, it runs like this: as §1
(Quantitative PCR measures a nucleic acid by following its amplification.)

Data set [3] can be described thus: Selectivity ratio of IC50 for HEK293 cells to IC50 for human MCF7 cells. Format: ADME, cell-based. Conditions: HEK293 cells versus MCF7 cells, read-out: Ratio IC50.
The test system of data set [4] is HT-29. Kind of data set: Down regulation of VEGF gene expression in human HT-29 cells at 10 ug/mL after 48 hrs by RT-qPCR analysis relative to control. It is filed as functional. The procedure, abridged:
as §1

The subject of data set [5] is HT-29. Kind of data set: Down regulation of hTERT gene expression in human HT-29 cells at 10 ug/mL after 48 hrs by RT-qPCR analysis relative to control. It is filed as functional. In short, it runs like this:
as §1

Data set [6] has as its system MCF7. Kind of data set: Down regulation of hTERT gene expression in human MCF7 cells at 10 ug/mL after 48 hrs by RT-qPCR analysis relative to control. Format: functional. In short, it runs like this: as §1
Data set [7] deals with MCF7. Kind of data set: Cytotoxicity against human MCF7 cells assessed inhibition of cell proliferation after 3 days by MTT assay. Conditions: MCF7, 72 h. In general terms: Tetrazolium dyes change colour on reduction, which living cells bring about.
The subject of data set [8] is HT-29. Kind of data set: Cytotoxicity against human HT-29 cells assessed inhibition of cell proliferation after 3 days by MTT assay. The note with it: HT-29, 72 h.
Data set [9] has as its system MCF7. Kind of data set: Down regulation of c-Myc gene expression in human MCF7 cells at 10 ug/mL after 48 hrs by RT-qPCR analysis relative to control. It is filed as functional. The procedure, abridged:
as §1

Data set [10] has as its system HT-29. Kind of data set: Inhibition of VEGF protein secretion in human HT-29 cells at 10 ug/mL after 72 hrs by ELISA relative to control. It is filed as functional. Set-up: scale not given: the % may be the effect or the level left. (In general: ELISA stands for enzyme-linked immunosorbent assay.)
Data set [11] can be described thus: Selectivity ratio of IC50 for HEK293 cells to IC50 for human HT-29 cells. Format: ADME, cell-based. Conditions: HEK293 cells versus HT-29 cells, read-out: Ratio IC50.
Data set [12] deals with MCF7. Briefly: Inhibition of VEGF protein secretion in human MCF7 cells at 10 ug/mL after 72 hrs by ELISA relative to control. Format: functional. Set-up: scale not given: the % may be the effect or the level left.
Data set [13] deals with HEK293. Kind of data set: Cytotoxicity against HEK293 cells assessed inhibition of cell proliferation after 3 days by MTT assay. The note with it: Homo sapiens, HEK293, 72 h.

In brackets after ≈: the same amount, converted by molar mass.

In the case of `Oc1ccc(/C=C/c2cc(O)cc(O)c2)cc1` [RESVERATROL], the Activity is recorded as 54% in data set [1]; 51% in data set [2]; 65% in data set [4]; 57% in data set [5]; 77% in data set [6]; 41% in data set [9]. In addition, the Activity in data set [10] came to 78%; in data set [12], 100%. Besides, the selectivity ratio in data set [3] was 0.4; in [11], 0.2. The IC50 in [7] came out at 16.1 µg/mL (≈ 70.5 µM); in [8] it was 34.1 µg/mL (≈ 149 µM); in data set [13], 7.1 µg/mL (≈ 31.1 µM).
As for `COc1ccc(/C=C/c2ccccc2O)cc1` [2-hydroxy-4'-methoxystilbene], the Activity in [2] is 58%; in data set [4] it was 41%; in data set [5], 72%; in [10], 69%. Also, the selectivity ratio was found to be 1.2 in [3] and 2.1 in data set [11]. Moreover, the IC50 in data set [7] was found to be 17 µg/mL (≈ 75.1 µM); in [8] it was 10 µg/mL (≈ 44.2 µM); in data set [13], 21 µg/mL (≈ 92.8 µM).
Consider `COc1cccc(/C=C/c2ccccc2N)c1`, for which the Activity in [2] is recorded as 79%; in [4] it was 100%; in [5], 35%; in data set [10], 51%. Further, the selectivity ratio in data set [3] and in data set [11] was less than 0.1 in each case. The IC50 amounted to 6.1 µg/mL (≈ 27.1 µM) in data set [7], 21.2 µg/mL (≈ 94.1 µM) in data set [8] and 0.5 µg/mL (≈ 2.22 µM) in [13].
Take `COc1ccccc1/C=C/c1cccc(N)c1`: the Activity in data set [2] is reported as 45%; in [4] it was 67%; in data set [5], 52%; in data set [10], 75%. In addition, the figures for the selectivity ratio in data set [3] and in data set [11] were 1.2 and 1.8, respectively. The results for the IC50 in data set [7], in data set [8] and in [13] were 38.7 µg/mL (≈ 172 µM), 25.3 µg/mL (≈ 112 µM) and 45 µg/mL (≈ 200 µM), respectively.
Turning to `COc1ccccc1/C=C/c1ccc(O)cc1`, the Activity is 100% in [2], 46% in data set [4], 100% in data set [5] and 67% in data set [10]. Also, the selectivity ratio in [3] was determined as 2.2; in data set [11], 1.7. Moreover, the half-inhibitory concentration (IC50) in data set [7] came out at 19 µg/mL (≈ 84 µM); in data set [8] it was 24 µg/mL (≈ 106 µM); in [13], 41 µg/mL (≈ 181 µM).
As to `Nc1ccc(/C=C/c2ccccc2)cc1` [(E)-4-STYRYLANILINE], the Activity was determined as 46% in [2], 24% in data set [4], 65% in [5] and 78% in data set [10]. The selectivity ratio in [3] stood at 0.7; in data set [11], 2.6. Besides, the IC50 in data set [7] stood at 16 µg/mL (≈ 81.9 µM); in data set [8] it was 4.4 µg/mL (≈ 22.5 µM); in data set [13], 11.4 µg/mL (≈ 58.4 µM).
In the case of `COc1cccc(/C=C/c2cccc(N)c2)c1`, the Activity in [2] amounted to 34%; in data set [4] it was 23%; in data set [5], 100%; in data set [10], 73%. The selectivity ratio in data set [3] worked out at 0.5; in data set [11], 0.8. Moreover, the IC50 in data set [7] was 34 µg/mL (≈ 151 µM); in data set [8], 19.6 µg/mL (≈ 87 µM); in [13], 16 µg/mL (≈ 71 µM).
Take `Nc1ccccc1/C=C/c1ccccc1`: the Activity turned out to be 100% in [2], 100% in data set [4], 59% in data set [5] and 59% in data set [10]. Further, the selectivity ratio in data set [3] worked out at 0.9; in data set [11], 0.1. Also, the figures for the IC50 in data set [7], in data set [8] and in [13] were 1.4 µg/mL (≈ 7.17 µM), 17 µg/mL (≈ 87.1 µM) and 1.3 µg/mL (≈ 6.66 µM), respectively.
As for `Nc1cccc(/C=C/c2ccccc2)c1`, the Activity in [2] turned out to be 100%; in [4] it was 100%; in data set [5], 100%; in [10] it was 77%. Moreover, the selectivity ratio in [3] came to 6; in [11] it was 6.5. Also, the figures for the IC50 in data set [7], in [8] and in data set [13] were 14 µg/mL (≈ 71.7 µM), 12.9 µg/mL (≈ 66.1 µM) and 84 µg/mL (≈ 430 µM), respectively.
Consider `COc1ccc(/C=C/c2cccc(N)c2)cc1`, for which the Activity in data set [2] was 100%; in data set [4], 89%; in [5], 96%; in [10], 73%. For the same compound, the selectivity ratio in data set [3] was 0.5; in [11], 0.7. Further, the IC50 in [7] amounted to 23 µg/mL (≈ 102 µM); in data set [8], 16.3 µg/mL (≈ 72.4 µM); in [13] it was 11 µg/mL (≈ 48.8 µM).
For the compound `COc1cccc(/C=C/c2cccc(O)c2)c1`, the Activity was determined as 59% in [2], 60% in data set [4], 41% in [5] and 65% in data set [10]. Moreover, the selectivity ratio in [3] is 1.5; in [11] it was 1.6. Besides, the figures for the IC50 in data set [7], in data set [8] and in data set [13] were 13 µg/mL (≈ 57.5 µM), 11.5 µg/mL (≈ 50.8 µM) and 19 µg/mL (≈ 84 µM), respectively.
On to `CCCCCCCCCCCC(=O)Nc1ccccc1/C=C/c1ccccc1`, for which the Activity in data set [2] worked out at 45%; in data set [4], 37%; in data set [5], 53%; in data set [10], 79%. The results for the selectivity ratio in data set [3] and in [11] were 1.3 and 6.4, respectively. The IC50 in [7] is 12 µg/mL (≈ 31.8 µM); in data set [8], 2.5 µg/mL (≈ 6.62 µM); in data set [13], 16 µg/mL (≈ 42.4 µM).
As to `COc1cccc(/C=C/c2ccc(N)cc2)c1`, the Activity is recorded as 74% in [2], 100% in [4], 81% in [5] and 74% in data set [10]. In addition, the results for the selectivity ratio in [3] and in data set [11] were 0.3 and 1.1, respectively. The results for the IC50 in data set [7], in data set [8] and in data set [13] were 52 µg/mL (≈ 231 µM), 16.1 µg/mL (≈ 71.5 µM) and 18 µg/mL (≈ 79.9 µM), respectively.

As a reminder, the IC50 is the concentration that gives 50% inhibition.

For the origin of these results see ChEMBL document CHEMBL3734660, “Inhibitory effect of cytotoxic stilbenes related to resveratrol on the expression of the VEGF, hTERT and c-Myc genes” (Eur J Med Chem, 2015).
